Screening results deposited in PubChem by several laboratories.
Sampled rows, rich in hits. Any-hit rate of the full collection: about 2.2%.
GalR3 antag – GalR3 antagonists in HEK293 cells, primary screen, cell-based, fluorescence readout. Galanin receptor type 3 (Homo sapiens), O60755. HEK293 GalR3-CNG cAMP membrane potential fluorescence; galR3 body fused to GalR1 C-terminus. inhibition, % at 3 µM. 0.44% of 360,000 active;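 active = inhibition above the screen-wide average plus 3 SD, cut at about 13% in these data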;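 note: forskolin and galanin both at EC90 stimulate the cells; cAMP rise reported by CNG channel membrane potential dye signal; 0% = forskolin plus galanin with DMSO and 100% = forskolin alone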
Target sequence (O60755 1-299 limits assumed): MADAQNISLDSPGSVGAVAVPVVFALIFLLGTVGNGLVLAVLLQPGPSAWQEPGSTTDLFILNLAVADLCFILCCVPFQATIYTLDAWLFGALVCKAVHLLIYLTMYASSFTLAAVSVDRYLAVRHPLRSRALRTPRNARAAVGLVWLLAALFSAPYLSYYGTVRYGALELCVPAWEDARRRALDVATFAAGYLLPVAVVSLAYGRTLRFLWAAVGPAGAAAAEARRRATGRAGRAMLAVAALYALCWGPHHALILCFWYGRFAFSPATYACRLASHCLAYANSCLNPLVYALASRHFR
V-ATPase pH – regulators of yeast V-ATPase proton pumping, primary screen, pHLuorin cytosolic pH fluorescence. S. cerevisiae. 0.37% of 350,000 active. response, % at 10 µM; in the data active = response mostly above about 7.3%, no sharp cut-off; inactive = mostly below about 5.4%; note: actives read high
NR2E3 ag-1 – NR2E3 agonists in two-hybrid cells, primary screen, cell-based, luminescence, CHO-S, Gal4-NCOR/VP16-NR2E3 | luciferase | inhibition of corepressor binding, % at 3.98 µM | Photoreceptor-specific nuclear receptor (Homo sapiens), Q9Y5X4 | 0.35% of 360,000 active;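 active = inhibition above the mean of all tested compounds plus 3 SD, cut at about 70% in these data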;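 note: 0% = DMSO with NR2E3 transfected cells and 100% = cells lacking NR2E3 construct; higher means lower luciferase signal from less NR2E3 corepressor binding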
Target sequence (Q9Y5X4 whole entry, looked up, the tested form may be a part): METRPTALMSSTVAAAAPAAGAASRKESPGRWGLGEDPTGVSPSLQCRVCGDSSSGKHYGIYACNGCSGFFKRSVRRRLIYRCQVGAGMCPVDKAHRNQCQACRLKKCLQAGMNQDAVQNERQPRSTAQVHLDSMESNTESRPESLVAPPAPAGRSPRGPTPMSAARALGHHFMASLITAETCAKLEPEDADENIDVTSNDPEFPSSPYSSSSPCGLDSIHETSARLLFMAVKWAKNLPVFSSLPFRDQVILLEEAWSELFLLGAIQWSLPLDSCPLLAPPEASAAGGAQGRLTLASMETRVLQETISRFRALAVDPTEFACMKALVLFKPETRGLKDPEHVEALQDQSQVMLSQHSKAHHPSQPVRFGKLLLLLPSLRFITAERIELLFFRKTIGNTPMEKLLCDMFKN
NR2E3 ag-2 – inhibitors of NR2E3-RetCOR corepressor binding, primary screen, NR2E3 agonist project, biochemical, TR-FRET, GST-NR2E3, biotin-RetCOR; AID 2300, 2010; 0.12% of 320,000 active; 1536-well; Photoreceptor-specific nuclear receptor (Homo sapiens), Q9Y5X4; inhibition of corepressor binding, % at 4.78 µM;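 active = percent inhibition above the cutoff of mean plus 3 SD of all tested compounds, set per screening campaign, cut at about 20% in these data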;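 note: 0% = DMSO wells and 100% = biotin wells as full block of FRET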
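Material: NR2E3–RetCOR corepressor complex / Amount: 1.35 nM GST-NR2E3 / Medium: Tris pH 7.5 / Compound: single nominal compound dose of 4.8 µM / Incubation: 5 h at 4 °C / Technique: TR-FRET, Eu(K)-anti-GST donor, streptavidin-D2 acceptor, ex 340, em 617/671 nm / Read-out basis: percent loss of FRET ratio relative to control wells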
FXN GAA850 act – FXN promoter activators, primary screen, cell-based, luciferase luminescence, HEK293 lucGAA850; HEK293 lucGAA850 FXN promoter luciferase reporter, 24 h; percent of 10 µM SAHA response; 0.56% of 360,000 active; activation, % at 6 µM;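 active = activation above the average of all compounds screened plus 3 SD, cutoff fixed separately per campaign, cut at about 7.5% in these data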;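 note: 0% = DMSO wells and 100% = 10 µM SAHA wells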
Env fusion inh – inhibitors of HIV-1 Env-driven cell-cell fusion, primary screen, HeLa-JRFL effector, CEM21 target cells, luciferase. 1.1% of 360,000 active. inhibition, % at 12.3 µM. AID 651610, 2012;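 active = mean replicate inhibition score of at least 50 and every replicate individually at or above 50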;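 note: 0% = plate neutral controls and 100% = maraviroc near 300 nM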
* marks the source's active call; other numbers are inactive results; · = not tested or not shown; [ ] = another dose, or the depositor's remark.

SMILES	GalR3 antag	V-ATPase pH	NR2E3 ag-1	NR2E3 ag-2	FXN GAA850 act	Env fusion inh
C[C@@H]1CN([C@@H](C)CO)C(=O)c2cc(NC(=O)C3CC3)ccc2O[C@@H]1CN(C)C(=O)Nc1ccc2c(c1)OCO2	·	·	·	·	·	13.5[16.7 µM]
NC(=O)c1c(NC(=O)c2ccc([N+](=O)[O-])o2)sc2c1CCCC2	-4.8	-2.8	5.2	4.8	2.4	-0.3
CCN1[C@@H]2Cn3c(ccc(-c4ccncc4)c3=O)[C@H]1[C@@H](C(=O)Nc1ccccc1)[C@@H]2CO	·	·	·	·	·	17.3[16.7 µM]
C[C@H]1CN([C@@H](C)CO)C(=O)c2cc(NC(=O)C3CCCCC3)ccc2O[C@@H]1CN(C)Cc1ccncc1	·	·	·	·	·	55.1*[16.7 µM]
Cc1ccc2nc(NC(=O)C3CCN(S(=O)(=O)c4cccs4)CC3)sc2c1	-6.1	1.5	-23.8	7.6	-5.3	79.8*
CC1CCC(C(C)C)C(OC(=O)Cn2c(-c3ccccc3)[n+](C)c3ccccc32)C1 (stereo not drawn)	0.8	-2.3	1.4	1.0	-10.5	69.0*
Cc1ccc(NC(=O)C(Cc2ccccc2)N2C(=O)C3C4CCC(C4)C3C2=O)cc1Cl (stereo not drawn)	-6.3	1.3	-36.8	-1.6	-2.9	-3.4
COc1ccc(NC(=O)N(C)C[C@H]2OCCCC[C@H](C)Oc3ccc(NS(=O)(=O)c4ccc(C)cc4)cc3C(=O)N([C@@H](C)CO)C[C@@H]2C)cc1	·	·	·	·	·	-36.6[16.7 µM]
CC(C)CC#Cc1cnc2c(c1)C(=O)N([C@H](C)CO)C[C@@H](C)[C@@H](CN(C)C(=O)c1cccc(F)c1)O2	·	·	·	·	·	-3.6[16.7 µM]
O=C(COc1cccc(NC(=O)c2ccccc2)c1)c1ccc(F)cc1	-1.3	0.7	-30.3	-0.5	2.5	·
COCCNC(=O)C[C@@H]1C[C@H]2c3cc(N(C)C)ccc3O[C@H]2[C@@H](CO)O1	·	·	·	·	·	65.4*[16.7 µM]
Cc1cc(C(=O)COc2ccc(-c3nnco3)cc2)c(C)n1Cc1ccccc1	-3.0	-1.4	-14.9	-1.6	1.2	65.2*
N#CC1=C(N)SC(N)=C(C#N)C1CCc1ccccc1	-4.6	4.9	-16.8	7.6	0.9	47.1
COC(=O)c1cccc(NC(=S)NCCC2=CCCCC2)c1	-4.7	-2.8	91.0*	4.3	0.5	·
Cc1noc(C)c1S(=O)(=O)N(C)C[C@H]1OCCCC[C@H](C)Oc2ccc(NC(=O)Nc3ccc4c(c3)OCO4)cc2C(=O)N([C@@H](C)CO)C[C@@H]1C	·	·	·	·	·	59.9*[16.7 µM]
Cc1ccc(-c2noc(CCCC(=O)Nc3cccnc3)n2)cc1	-8.6	2.9	7.6	2.9	-13.3	63.5*
Cc1ccsc1/C=N/Nc1ccc(C(=O)O)cc1	-5.2	2.4	-99.6	-6.7	-4.1	52.2
CN(C)S(=O)(=O)c1cccc(NC(=O)CNc2cccc(S(=O)(=O)N3CCCCC3)c2)c1	-8.6	0.0	-7.5	·	-1.1	64.0*
C[C@@H]1CN([C@H](C)CO)C(=O)CCCn2nncc2CO[C@H]1CN(C)C(=O)Nc1ccc2c(c1)OCO2	-4.7	-2.9	-34.9	·	-0.4	·
COc1ccc(-c2nc(CSCC(=O)NCCCN3CCCC3=O)c(C)o2)cc1	-8.4	0.9	-8.6	-0.1	-0.8	6.4
Nc1ccccc1SC(CC(=O)c1ccccc1)c1cccc([N+](=O)[O-])c1 (stereo not drawn)	-5.5	-1.4	-69.8	·	11.3*	-118.4
CN1C(=O)c2cc(NC(=O)c3cccs3)ccc2OC[C@@H]2O[C@@H](CC(=O)NCC3CC3)CC[C@@H]21	·	·	·	·	·	4.9[16.7 µM]
C[C@H]1CCCCO[C@H](CN(C)Cc2ccc(C(F)(F)F)cc2)[C@@H](C)CN([C@@H](C)CO)C(=O)c2cc(NC(=O)Nc3ccc(F)cc3)ccc2O1	·	·	·	·	·	57.6*[16.7 µM]
COc1ccc(-c2nnn(CC(=O)N(Cc3cccs3)C(C)C(=O)NC3CCCC3)n2)cc1OC (stereo not drawn)	-4.2	0.1	-20.0	-1.5	3.5	78.2*
O=C(C[C@@H]1C=C[C@H](NC(=O)Nc2ccc(C(F)(F)F)cc2)[C@@H](CO)O1)NCc1cccc(F)c1	·	·	·	·	·	22.0[16.7 µM]
SMILES	GalR3 antag	V-ATPase pH	NR2E3 ag-1	NR2E3 ag-2	FXN GAA850 act	Env fusion inh
Cc1nc(NCc2ccc(S(N)(=O)=O)cc2)c2c(C)c(C)sc2n1	-5.9	-7.0	-26.7	-0.8	1.8	-11.5
CCCN1C[C@@H](C)[C@@H](OC)CN(C)C(=O)c2ccc(NC(=O)Nc3cccc(OC)c3)cc2OC[C@@H]1C	·	·	·	·	·	6.1[16.7 µM]
Cc1nnc(SCc2nnc(-c3cccs3)o2)n1Cc1ccccc1	-4.3	-2.3	-13.2	2.1	-0.1	7.6
Cc1oc(-c2ccccc2F)nc1CS(=O)(=O)CC(=O)N1CCN(c2ccccc2)CC1	·	4.3	26.0	1.9	-0.1	60.1*
O=C(NCc1cccnc1)c1nn2cccnc2c1Cl	0.3	-4.1	-15.2	1.3	2.2	-2.3
Cn1c(=O)n(C)c2cc([N+](=O)[O-])c(N3CCN(C(=O)c4ccccc4)CC3)cc21	-5.6	1.0	-8.4	1.1	0.4	55.4*
CC(OC(=O)c1ccc(NC(=O)CC#N)cc1)C(=O)NC(c1ccccc1)c1ccccc1 (stereo not drawn)	-4.7	1.7	6.5	·	-2.4	10.4
COc1cccc(Cn2c(NCc3ccco3)nc3c2c(=O)n(C)c(=O)n3C)c1	8.0	·	·	0.1	·	74.6*
CCOC(=O)c1ccc(NC(=O)CCc2nc(-c3ccc(C)cc3)no2)cc1	-2.1	-4.6	-1.9	-1.6	-6.6	-20.0
C[C@@H]1CN([C@H](C)CO)C(=O)c2cccc(NS(=O)(=O)c3ccc(Cl)cc3)c2O[C@H]1CN(C)CC1CCCCC1	·	·	·	·	·	88.4*[16.7 µM]
COC(=O)C(C)N(C(=O)c1cccc2ccccc12)c1c(C)cccc1C (stereo not drawn)	-7.7	4.8	4.9	-3.5	-2.1	77.9*
O=C(NCc1cccnc1)/C(=C/c1ccc(-c2cccc(C(F)(F)F)c2)o1)NC(=O)c1ccccc1	4.9	0.6	-20.5	0.9	-0.5	19.6
Cc1oc(-c2ccc(Cl)cc2)nc1CN1CCCC(C(=O)NC2CC2)C1 (stereo not drawn)	-8.2	5.9	13.7	3.9	-0.4	26.6
COC(=O)CNC(c1ccccc1)c1cc(C)ccc1NC(=O)CNC(=O)OCc1ccccc1 (stereo not drawn)	-7.5	-4.4	-84.9	2.1	3.6	72.6*
C[C@@H]1CCCCO[C@@H](CN(C)Cc2ccncc2)[C@H](C)CN([C@@H](C)CO)C(=O)c2cc(NC(=O)Nc3ccc(F)cc3)ccc2O1	·	·	·	·	·	-15.1[16.7 µM]
C[C@@H]1CCCCO[C@H](CN(C)Cc2ccc(C(=O)O)cc2)[C@@H](C)CN([C@H](C)CO)C(=O)c2cc(NC(=O)Cc3ccccc3)ccc2O1	·	·	·	·	·	-19.5[16.7 µM]
